Test results reported in ChEMBL document CHEMBL2385006, “Fluorogenic sialic acid glycosides for quantification of sialidase activity upon unnatural substrates” (Bioorg Med Chem Lett, 2013).
Active and inactive are the calls of the source. The rule behind the calls is not given here.

Assays:
HL-60 [1] = assay: Activity at sialidase in human HL60 cell lysate assessed as 4-methylumbelliferyl released at 125 uM for 2 hrs followed by washout by fluorescence assay; format: cell-based
Method in brief: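 To test uptake, HL60 cells were incubated 2 h with the 4MU sialoside, then washed thoroughly to remove free 4MU and substrate. The cells were resuspended in cell lysis buffer, and the fluorescence of the lysate was read against empty wells without cells or compound.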

HL-60 [2] = assay: Activity at sialidase in human HL60 cells assessed as increase in 4-methylumbelliferyl release at 125 uM after 2 hrs by fluorescence assay in presence of DANA; format: cell-based
Method in brief: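 Same whole-cell set-up: HL60 cells in acetate buffer pH 4.5 with 0.125 mM 4MU glycoside, 2 h, 37 °C, together with 0.1 mM of the non-specific sialidase inhibitor DANA. The mixture was adjusted to pH 10.7 with glycine buffer before fluorescence reading (ex 365/em 450 nm). At least biological triplicate; standard deviations shown.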

HL-60 [3] = assay: Activity at sialidase in human HL60 cells assessed as increase in 4-methylumbelliferyl release at 125 uM after 2 hrs by fluorescence assay; format: cell-based
Method in brief: (§1)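 Whole HL60 cells suspended in acetate buffer (pH 4.5) were incubated with 0.125 mM 4-methylumbelliferyl sialoside for 2 h at 37 °C. The reaction was stopped by raising the pH to 10.7 with glycine buffer, and released 4MU was read at once (ex 365 nm, em 450 nm). Values are means with standard deviations from at least biological triplicate.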

Clostridium perfringens [4] = assay: Activity at Clostridium perfringens sialidase assessed as 4-methylumbelliferyl released at 125 uM for 1 hr by fluorescence assay
Method in brief: (§2)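 Purified recombinant C. perfringens sialidase (0.05 mU) in acetate buffer pH 4.5 incubated 1 h at 37°C with 0.125 mM 4MU glycoside; parallel reactions with 0.1 mM DANA. Reaction brought to pH 10.7 with glycine buffer; fluorescence read at ex 365/em 450 nm. Relative values compare fluorescence with that of the natural Neu5Ac substrate. At least biological triplicate; standard deviations.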

Clostridium perfringens [5] = assay: Activity at Clostridium perfringens sialidase assessed as 4-methylumbelliferyl released at 125 uM for 1 hr by fluorescence assay relative to 4-Methylcoumarin-7-yl 5-acetamido-3,5-dideoxy-alpha-D-glycero-D-galacto-2-nonulopyranosidonic acid; method in brief: as §2
HL-60 [6] = assay: Activity at sialidase in human HL60 cells assessed as decrease in 4-methylumbelliferyl release at 125 uM after 2 hrs by fluorescence assay; format: cell-based; method in brief: as §1
HL-60 [7] = assay: Activity at sialidase in human HL60 cells assessed as increase in 4-methylumbelliferyl release at 125 uM after 2 hrs by fluorescence assay relative to 4-Methylcoumarin-7-yl 5-acetamido-3,5-dideoxy-alpha-D-glycero-D-galacto-2-nonulopyranosidonic acid; format: cell-based
Method in brief: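 Whole HL60 cells suspended in acetate buffer pH 4.5, treated 2 h at 37°C with 0.125 mM 4MU glycoside; parallel wells with 0.1 mM DANA. Stopped with glycine buffer pH 10.7, fluorescence read immediately (ex 365/em 450 nm). Fluorescence increase over background compared with the natural Neu5Ac substrate. At least biological triplicate; standard deviations.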

HL-60 [8] = assay: Activity at sialidase in human HL60 cells assessed as decrease in 4-methylumbelliferyl release at 125 uM after 2 hrs by fluorescence assay relative to 4-Methylcoumarin-7-yl 5-acetamido-3,5-dideoxy-alpha-D-glycero-D-galacto-2-nonulopyranosidonic acid; format: cell-based; set-up: scale not given: the % may be the effect or the level left
Method in brief: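 Intact HL60 cells in pH 4.5 acetate buffer were exposed to 0.125 mM glycoside for 2 h at 37 °C. Glycine buffer (pH 10.7) was then added, and fluorescence was measured (ex 365, em 450 nm). The increase over background was expressed relative to the natural N-acetyl 4MU sialoside run the same way. At least biological triplicate, with standard deviations.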

Row | Compound | Activity (HL-60 [1]) | Activity (HL-60 [2]) | Activity (HL-60 [3]) | Activity (Clostridium perfringens [4]) | Activity (Clostridium perfringens [5]) | Activity (HL-60 [6]) | Activity (HL-60 [7]) | Activity (HL-60 [8])
1 | CC(=O)N[C@H]1[C@H]([C@H](O)[C@H](O)CO)O[C@@](Oc2ccc3c(C)cc(=O)oc3c2)(C(=O)O)C[C@@H]1O | inactive | inactive | Active | Active | – | – | – | –
2 | Cc1cc(=O)oc2cc(O[C@]3(C(=O)O)C[C@H](O)[C@@H](NC(=O)CC(F)(F)F)[C@H]([C@H](O)[C@H](O)CO)O3)ccc12 | – | inactive | – | – | Active | Active | – | –
3 | CC(F)(F)F.Cc1cc(=O)oc2cc(O[C@]3(C(=O)O)C[C@H](O)[C@@H](NC(=O)CO)[C@H]([C@H](O)[C@H](O)CO)O3)ccc12 | – | inactive | – | – | 6% | – | 20% | –
4 | Cc1cc(=O)oc2cc(O[C@]3(C(=O)O)C[C@H](O)[C@@H](NC(=O)CCC(F)(F)F)[C@H]([C@H](O)[C@H](O)CO)O3)ccc12 | – | inactive | – | inactive | – | Active | – | –
5 | Cc1cc(=O)oc2cc(O[C@]3(C(=O)O)C[C@H](O)[C@@H](NC(=O)CF)[C@H]([C@H](O)[C@H](O)CO)O3)ccc12 | – | inactive | – | – | 6% | – | 50% | –
6 | Cc1cc(=O)oc2cc(O[C@]3(C(=O)O)C[C@H](O)[C@@H](NC(=O)C(C)C)[C@H]([C@H](O)[C@H](O)CO)O3)ccc12 | – | inactive | – | – | Active | – | – | 60%
